High-throughput results as filed in PubChem BioAssay.
Most compounds without a hit are left out; they make up all but 3.7% or so of the library.
KCNK3 inh – human KCNK3 channel inhibitors, primary screen, CHO cells, FluxOR thallium flux, B-score. Potassium channel subfamily K member 3 (Homo sapiens), O14649. FluxOR fluorescence; hits give low values. B-score at 10 µM. hit rate 0.84% among 340,000;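 active = B-score under library mean minus 4 SD, starting fluorescence ratio at most library mean plus 5 SD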;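 also: more negative B-score means stronger inhibition of thallium flux through KCNK3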
Target sequence (O14649 whole entry, looked up): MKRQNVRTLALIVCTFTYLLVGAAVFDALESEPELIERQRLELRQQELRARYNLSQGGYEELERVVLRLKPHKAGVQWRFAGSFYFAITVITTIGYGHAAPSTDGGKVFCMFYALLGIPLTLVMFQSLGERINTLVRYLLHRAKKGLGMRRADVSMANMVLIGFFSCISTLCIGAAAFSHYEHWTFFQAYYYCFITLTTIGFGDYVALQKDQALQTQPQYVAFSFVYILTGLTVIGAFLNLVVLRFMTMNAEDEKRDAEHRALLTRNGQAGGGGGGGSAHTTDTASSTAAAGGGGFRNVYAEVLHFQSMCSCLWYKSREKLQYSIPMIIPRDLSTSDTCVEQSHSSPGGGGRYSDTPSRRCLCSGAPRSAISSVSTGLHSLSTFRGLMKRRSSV
KCNQ1 inh – inhibitors of human KCNQ1 channel, primary screen, cell-based, thallium flux, high-throughput; CHO-K1 KCNQ1, FluxOR thallium flux fluorescence; hits give high values; B-score at 10 µM; AID 2642, 2010; Potassium voltage-gated channel subfamily KQT member 1 (Homo sapiens), P51787; hit rate 1.3% among 310,000;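 active = compounds whose thallium flux B-score, printed positive for inhibition, exceeds three library SD while starting fluorescence stays within three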;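 also: channel opened by potassium depolarization with thallium stimulus after 20 min compound exposure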
KCNQ1 act – potentiators or activators of KCNQ1 channel, primary screen, cell-based, thallium flux, high-throughput. CHO-K1 KCNQ1, thallium flux FluxOR fluorescence; hits give high values. B-score at 10 µM. hit rate 0.35% among 310,000;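 active = fluorescence ratio B-score, a plate-corrected score, at least three library SD, with initial intensity B-score within 5 SD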
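Assay system: stable KCNQ1 CHO-K1 line; medium: assay buffer, equal DMSO in all wells; timing: 90 min dye loading and 20 min compound exposure, both at room temperature; technique: kinetic FluxOR thallium fluorescence, 10-s 1-Hz baseline, 110-s post-stimulus read; read-out basis: B score of baseline-normalized fluorescence ratio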
hERG protect – hERG rescue from dofetilide block, primary screen, cell-based, CHO-hERG, FluxOR thallium flux, dofetilide IC70 | Voltage-gated inwardly rectifying potassium channel KCNH2 (Homo sapiens), Q12809 | activation (rescue from dofetilide block), less the hit threshold, % at 10 µM | dofetilide IC70 present | hit rate 0.51% among 310,000;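 active = activation above the mean of controls blocked by dofetilide plus 5 SD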;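 also: thallium influx through hERG after potassium depolarization seen as dye fluorescence rise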
Kir21 inh – inhibitors of mouse Kir2.1 inward-rectifier potassium channel. Inward rectifier potassium channel 2 (Mus musculus), P35561. HEK293-Kir2.1, FluxOR thallium flux fluorescence; hits give low values. B-score at 10 µM. hit rate 0.85% among 310,000;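 active = fluorescence ratio B-score at or below minus 3 SD of library scores, with starting-brightness B-score within 2 SD, cut at about -4.2 in these data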;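 also: channel flux triggered by added potassium and thallium sulfate stimulus; B-score of peak minus minimum fluorescence over baseline after thallium stimulus; more negative B-score means stronger Kir2.1 block with less thallium influx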
KCNK9 inh – KCNK9 potassium channel inhibitors, primary screen, HEK293 cells, thallium flux. hit rate 1.2% among 310,000. Potassium channel subfamily K member 9 (Homo sapiens), Q9NPC2. B-score at 10 µM. AID 488922, 2010. FluxOR thallium flux fluorescence; hits give low values;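 active = ratio B-score over 3 SD below the library mean, with starting fluorescence within 5 SD of its mean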;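 also: negative B-score means less thallium flux so channel inhibition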
An asterisk follows results filed as active; i = inactive; . = no result given.

SMILES	KCNK3 inh	KCNQ1 inh	KCNQ1 act	hERG protect	Kir21 inh	KCNK9 inh
CC1(C)Oc2ccc3ccc(=O)oc3c2/C(=C/Nc2cccc(O)c2)C1=O	i	6*	i	-13.7	-2.31	-6.73*
O=C(Oc1ccc(C(=S)N2CCOCC2)cc1Cl)c1ccccc1F	i	i	i	-3.1	-5.81*	i
N=c1c2c(-c3ccccc3)c(-c3ccccc3)n(Cc3ccco3)c2ncn1CCCN1CCOCC1	i	i	i	-5.1	-7.1*	i
CN(C)c1ccc(NC(=O)Cc2ccccc2)c2ccccc12	i	i	i	-1.9	-0.35	i
O=C(Nc1ccc(Cl)c(Cl)c1)Nc1ccc(Br)cc1F	i	7*	i	-28.6	-0.41	i
CCOc1[nH]n(-c2ccccc2)c(=O)c1C=Nc1ccc(OC)cc1	i	i	i	-9.6	-1.39	i
CCn1ncc(Br)c1C(=O)Nc1ccccc1C(=O)OC	i	i	i	-24.1	0.21	i
C=CCN(CC=C)C(=S)NC(=O)/C=C/c1ccc(OC)cc1	i	i	i	12.5*	1.57	i
Cn1c2ccc(F)cc2c2nnc(SCC(=O)Nc3cccc(O)c3)nc21	i	i	i	5.2*	1.23	i
Cc1ccc(Nc2nc(N)c3ccccc3n2)cc1Cl	i	i	i	-20.7	-12.9*	i
COc1cccc(-c2cc(C(=O)Nc3ccc([N+](=O)[O-])cn3)c3ccccc3n2)c1	i	i	i	-19.3	-0.16	-7.79*
CC(OC(=O)/C=C/c1ccc2ccccc2n1)C(=O)N(C)c1ccccc1 (stereo not drawn)	i	.	.	.	.	.
O=c1[nH]c(-c2ccccc2)c(-c2ccccc2)nc1[N+](=O)[O-]	i	i	i	-1.6	1.63	i
COc1cccc(/C=N/NC(=O)c2cc(-c3ccccn3)nc3ccccc23)c1O	i	.	.	.	.	.
N#CCc1ccc(NS(=O)(=O)c2ccc(C3CCCCC3)cc2)cc1	i	i	i	-12.8	1.83	-6.94*
CCOc1ccc2nc(/N=C/c3c(C)[nH]n(-c4ccccc4)c3=O)sc2c1	i	i	55*	57.5*	-0.04	i
Cc1ccc(S(=O)(=O)/N=C2/NC(=O)/C(=C/c3ccncc3)S2)cc1	.	i	i	-6.7	-3.48	i
COc1ccc(C(=O)NC(=S)Nc2nc(C)cc(C)n2)cc1Br	i	i	i	-4.5	-2.25	i
Fc1cccc(-n2cc(-c3ccccc3)c3c(=S)nc[nH]c32)c1	i	i	i	-0.4	0.74	i
CCN(CC)c1ccc(C(=C2C=CC(=[N+](CC)CC)C=C2)c2ccc(N(CC)CC)cc2)cc1	-11.6*	.	.	.	.	.
COc1ccc(-c2nc(CSCC(=O)NCCC3=CCCCC3)c(C)o2)cc1OC	i	i	i	-12.9	-5.06*	i
O=C1NC2(CCCCCC2)C(=O)N1Cc1ccccc1Br	i	i	i	-4.5	0.65	i
Cc1ccc(NC(=S)N/N=C/c2c(C)[nH]c3ccccc23)cc1	i	6*	i	-9.0	-0.22	i
O=[N+]([O-])c1ccc(/C=C/C2=NN(c3ccccc3)C(c3ccco3)C2)o1 (stereo not drawn)	-9.67*	i	i	-10.4	-0.88	i
O=[N+]([O-])c1ccc(N/N=C/C=C/c2ccco2)cc1	i	i	i	-6.2	0.48	-7.18*
SMILES	KCNK3 inh	KCNQ1 inh	KCNQ1 act	hERG protect	Kir21 inh	KCNK9 inh
O=C(Nc1ccc([N+](=O)[O-])cn1)c1cc(-c2cccc(Br)c2)nc2ccccc12	i	i	i	-22.7	-0.75	i
COc1ccc(/C=N/NC(=O)CC#N)cc1Oc1nc(Cl)ncc1F	i	i	i	-3.0	0.36	i
Cc1ccc(NC(=O)c2ccccc2NS(=O)(=O)c2ccc(Cl)s2)cc1	i	i	i	-13.2	-1.96	-7.52*
COc1cc(OC)c(C(=O)/C=C/c2ccc(OCc3ccccc3)c(OC)c2)c(OC)c1	i	i	i	-6.3	-1.35	i
CCc1nc(SCC(=O)Nc2cc(C)on2)c2c(=O)n(C)c(=O)n(C)c2n1	i	i	i	-8.9	0.31	i
CCNS(=O)(=O)c1ccc(CCC(=O)N2CCC(C)CC2)cc1	i	i	i	-0.1	-0.22	i
CCN(C[C@H]1N[C@@](C)(C(=O)OC)[C@H]2C(=O)N(Cc3ccccc3)C(=O)[C@@H]12)S(=O)(=O)c1ccc(OC)cc1	i	.	.	.	.	.
S=C(NNc1ccnc2cc(Cl)ccc12)Nc1ccccc1Cl	i	8*	i	-15.6	1.18	i
c1coc(CN=C2NC(=NCc3ccco3)c3ccccc32)c1	i	i	i	-6.9	-6.21*	i
O=c1[nH]c(C2CCCN(S(=O)(=O)c3ccccc3)C2)nc2c1nnn2Cc1ccc(OC(F)(F)F)cc1 (stereo not drawn)	i	i	i	-5.3	-0.8	i
Cc1ccc(C)c(N(CC(=O)NC2CCCCC2)C(=O)CNC(=O)c2ccco2)c1	i	i	i	-6.9	-0.7	i
O=C(NCCCN1CCOCC1)c1cc(-c2ccc(Cl)s2)nc2ccccc12	i	i	i	-10.8	1.11	i
O=C(N/N=C/c1ccc2ncccc2c1)c1ccco1	i	6*	i	-9.1	-0.11	i
O=C1CCCc2nc(N3CCN(C(=O)c4ccco4)CC3)ncc21	i	i	i	-7.2	0.69	i
CCn1c(SCc2ccc(C(=O)OC)o2)nc2sc3c(c2c1=O)CCCC3	i	i	i	-5.8	-0.66	-7.86*
N#CCc1ccc(Oc2ncc(C(F)(F)F)cc2Cl)cc1	i	i	i	-6.1	0.38	i
CC(C)c1nc(=S)c2ccccc2[nH]1	i	i	i	-3.9	0.73	i
COc1ccc(COc2ccc(S(=O)(=O)N3CCCC3)cc2C(N)=O)cc1F	i	i	i	-9.6	0.03	i
COc1cc(C2Nc3ccccc3C(=O)N2c2ccc(Cl)cc2)c(Cl)cc1OCC(=O)O (stereo not drawn)	i	i	i	-8.0	-0.43	i
Clc1ccc(CN2CCC(Cc3ccccc3)CC2)cc1	i	i	i	-1.9	-7.51*	i
CC(=O)c1cccc(S(=O)(=O)N2CCCC(c3nc4c(nnn4Cc4ccccc4Cl)c(=O)[nH]3)C2)c1 (stereo not drawn)	i	i	i	-7.6	1.53	i
